# Source: ChEMBL document CHEMBL1765045, “Fine-tuning the selectivity of aldosterone synthase inhibitors: structure-activity and structure-selectivity insights from studies of heteroaryl substituted 1,2,5,6-tetrahydropyrrolo[3,2,1-ij]quinolin-4-one derivatives” (J Med Chem, 2011)
# pIC50: −log10 of the molar value.
# Assays:
# [1] = molecular target: T1, Cytochrome P450 11B2, mitochondrial (Homo sapiens, UniProt P19099); assay: Inhibition of human CYP11B2 expressed in hamster V79 MZh cells assessed as conversion of [4-14C]-11-deoxycorticosterone substrate at 500 nM by HPTLC assay; assay type: cell-based; settings: V79MZh
# T1 sequence (P19099 whole entry): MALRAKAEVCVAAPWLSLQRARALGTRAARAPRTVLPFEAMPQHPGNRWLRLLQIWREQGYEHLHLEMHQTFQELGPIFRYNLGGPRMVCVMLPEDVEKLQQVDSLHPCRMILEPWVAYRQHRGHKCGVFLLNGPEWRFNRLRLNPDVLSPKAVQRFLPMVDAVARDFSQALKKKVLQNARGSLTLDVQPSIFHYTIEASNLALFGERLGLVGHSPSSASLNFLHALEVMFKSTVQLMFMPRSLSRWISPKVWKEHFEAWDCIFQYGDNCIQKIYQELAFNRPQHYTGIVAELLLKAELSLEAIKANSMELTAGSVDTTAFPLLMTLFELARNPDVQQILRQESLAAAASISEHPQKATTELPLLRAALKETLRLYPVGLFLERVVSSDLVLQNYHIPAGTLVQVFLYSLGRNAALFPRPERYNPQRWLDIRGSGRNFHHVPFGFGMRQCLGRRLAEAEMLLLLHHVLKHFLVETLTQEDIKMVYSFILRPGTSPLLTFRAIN
# In short: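 V79 MZh cells expressing human CYP11B2 given [4-14C]-11-deoxycorticosterone, 100 nM, with inhibitor at a single 500 nM concentration. Ethyl acetate extraction, then HPTLC/phosphoimager readout of conversion. Percent inhibition is the mean of at least three experiments.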
# [2] = molecular target: T1, Cytochrome P450 11B2, mitochondrial; assay: Inhibition of human CYP11B2 expressed in hamster V79 MZh cells assessed as conversion of [4-14C]-11-deoxycorticosterone substrate by HPTLC assay; assay type: cell-based
# In short: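 Hamster V79 MZh fibroblasts expressing human CYP11B2 incubated with [4-14C]-11-deoxycorticosterone (100 nM) and inhibitor at ≥3 concentrations; reaction stopped with ethyl acetate, steroids extracted after shaking and centrifugation (10000g, 2 min). Substrate conversion read by HPTLC with phosphoimaging.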
# [3] = molecular target: T2, Cytochrome P450 11B1, mitochondrial (Homo sapiens, UniProt P15538); assay: Inhibition of human CYP11B1 expressed in hamster V79 MZh cells assessed as conversion of [4-14C]-11-deoxycorticosterone substrate by HPTLC assay; assay type: cell-based
# T2 sequence (P15538 whole entry): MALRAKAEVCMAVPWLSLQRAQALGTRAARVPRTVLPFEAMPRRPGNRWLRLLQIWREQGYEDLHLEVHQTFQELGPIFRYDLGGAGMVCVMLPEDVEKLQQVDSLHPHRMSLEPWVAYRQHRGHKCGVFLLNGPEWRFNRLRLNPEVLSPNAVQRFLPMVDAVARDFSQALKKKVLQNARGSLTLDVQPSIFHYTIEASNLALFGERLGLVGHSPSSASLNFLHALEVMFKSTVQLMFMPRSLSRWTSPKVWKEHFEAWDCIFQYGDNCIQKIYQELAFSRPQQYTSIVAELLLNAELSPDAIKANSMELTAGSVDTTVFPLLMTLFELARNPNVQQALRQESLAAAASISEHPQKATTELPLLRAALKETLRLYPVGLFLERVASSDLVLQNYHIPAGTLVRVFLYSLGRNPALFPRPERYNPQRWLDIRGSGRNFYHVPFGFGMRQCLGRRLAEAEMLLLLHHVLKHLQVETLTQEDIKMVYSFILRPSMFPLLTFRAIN
# In short: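 V79 MZh hamster fibroblasts stably expressing human CYP11B1 or CYP11B2 incubated with [4-14C]-11-deoxycorticosterone, 100 nM, plus inhibitor at ≥3 concentrations. Reaction stopped with ethyl acetate, steroids extracted into the organic phase, and substrate conversion quantified by HPTLC with phosphoimaging. IC50 is the mean of at least three experiments.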
# CYP1A2 [4] = molecular target: T3, CYP1A2 (Homo sapiens, UniProt P05177); assay: Inhibition of human CYP1A2 expressed in baculovirus-infected insect microsomes at 1 uM; assay type: ADME, Microsome
# T3 sequence (P05177 whole entry): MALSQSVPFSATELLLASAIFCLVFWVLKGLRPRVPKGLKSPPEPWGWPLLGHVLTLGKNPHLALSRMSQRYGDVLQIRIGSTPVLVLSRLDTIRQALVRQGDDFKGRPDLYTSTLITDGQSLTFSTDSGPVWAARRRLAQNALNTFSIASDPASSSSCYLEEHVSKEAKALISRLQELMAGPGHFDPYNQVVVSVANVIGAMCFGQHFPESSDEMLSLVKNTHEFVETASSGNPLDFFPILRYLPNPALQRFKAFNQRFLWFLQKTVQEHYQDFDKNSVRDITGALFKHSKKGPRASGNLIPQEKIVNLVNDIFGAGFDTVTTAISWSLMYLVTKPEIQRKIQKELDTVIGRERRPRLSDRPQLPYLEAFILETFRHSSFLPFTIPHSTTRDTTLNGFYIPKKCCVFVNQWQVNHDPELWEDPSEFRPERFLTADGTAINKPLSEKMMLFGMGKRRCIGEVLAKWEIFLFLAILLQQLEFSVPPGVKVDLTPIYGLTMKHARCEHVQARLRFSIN
# In short: (§1)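 Recombinant human CYP1A2, 2B6, 2C9, 2C19, 2D6 or 3A4 in baculovirus-infected insect microsomes (Supersomes), run per manufacturer's protocol. Inhibitor at 1 and 10 μM; percent inhibition is the mean of two experiments.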
# CYP3A4 [5] = molecular target: T4, CYP3A4 (Homo sapiens, UniProt P08684); assay: Inhibition of human CYP3A4 expressed in baculovirus-infected insect microsomes at 10 uM; assay type: ADME, Microsome; in short: as §1
# CYP17 = molecular target: T5, CYP17 (Homo sapiens, UniProt P05093); assay: Inhibition of human CYP17 expressed in Escherichia coli using progesterone substrate at 2 uM; settings: recombinant human CYP17 expressed in Escherichia coli, probe progesterone
# T5 sequence (P05093 whole entry): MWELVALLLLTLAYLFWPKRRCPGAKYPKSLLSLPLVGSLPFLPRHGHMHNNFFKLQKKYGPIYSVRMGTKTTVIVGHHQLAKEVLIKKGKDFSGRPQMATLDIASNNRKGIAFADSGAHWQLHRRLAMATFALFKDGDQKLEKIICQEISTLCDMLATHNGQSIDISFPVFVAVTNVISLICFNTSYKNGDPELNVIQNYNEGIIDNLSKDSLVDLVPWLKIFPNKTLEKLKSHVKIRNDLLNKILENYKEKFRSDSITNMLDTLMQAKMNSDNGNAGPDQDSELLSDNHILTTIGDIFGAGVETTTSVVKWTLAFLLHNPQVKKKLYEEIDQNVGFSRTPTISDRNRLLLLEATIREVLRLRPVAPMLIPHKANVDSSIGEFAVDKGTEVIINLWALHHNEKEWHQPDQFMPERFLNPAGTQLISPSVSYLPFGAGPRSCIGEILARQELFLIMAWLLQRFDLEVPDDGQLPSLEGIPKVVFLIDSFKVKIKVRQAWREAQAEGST
# In short: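 50000g sediment of E. coli homogenate recombinantly expressing human CYP17. Progesterone substrate at 25 μM, inhibitor tested at 2 μM.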
# CYP2C9 [6] = molecular target: T6, CYP2C9 (Homo sapiens, UniProt P11712); assay: Inhibition of human CYP2C9 expressed in baculovirus-infected insect microsomes at 1 uM; assay type: ADME, Microsome; in short: as §1
# CYP1A2 [7] = molecular target: T3, CYP1A2; assay: Inhibition of human CYP1A2 expressed in baculovirus-infected insect microsomes at 10 uM; assay type: ADME, Microsome; in short: as §1
# CYP2C19 [8] = molecular target: T7, CYP2C19 (Homo sapiens, UniProt P33261); assay: Inhibition of human CYP2C19 expressed in baculovirus-infected insect microsomes at 1 uM; assay type: ADME, Microsome; in short: as §1
# CYP2C19 [9] = molecular target: T7, CYP2C19; assay: Inhibition of human CYP2C19 expressed in baculovirus-infected insect microsomes at 10 uM; assay type: ADME, Microsome; in short: as §1
# CYP2C9 [10] = molecular target: T6, CYP2C9; assay: Inhibition of human CYP2C9 expressed in baculovirus-infected insect microsomes at 10 uM; assay type: ADME, Microsome; in short: as §1
# CYP3A4 [11] = molecular target: T4, CYP3A4; assay: Inhibition of human CYP3A4 expressed in baculovirus-infected insect microsomes at 1 uM; assay type: ADME, Microsome; in short: as §1
# Homo sapiens = species: Homo sapiens; assay: Selectivity ratio of IC50 for human CYP11B1 to IC50 for human CYP11B2
# In short: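 Ratio of IC50 values from V79 MZh cell assays for human CYP11B1 and CYP11B2, IC50 CYP11B1/IC50 CYP11B2. Both assays used [4-14C]-11-deoxycorticosterone, 100 nM, inhibitor at ≥3 concentrations and HPTLC/phosphoimager readout of conversion.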
# T4 sequence (P08684 whole entry): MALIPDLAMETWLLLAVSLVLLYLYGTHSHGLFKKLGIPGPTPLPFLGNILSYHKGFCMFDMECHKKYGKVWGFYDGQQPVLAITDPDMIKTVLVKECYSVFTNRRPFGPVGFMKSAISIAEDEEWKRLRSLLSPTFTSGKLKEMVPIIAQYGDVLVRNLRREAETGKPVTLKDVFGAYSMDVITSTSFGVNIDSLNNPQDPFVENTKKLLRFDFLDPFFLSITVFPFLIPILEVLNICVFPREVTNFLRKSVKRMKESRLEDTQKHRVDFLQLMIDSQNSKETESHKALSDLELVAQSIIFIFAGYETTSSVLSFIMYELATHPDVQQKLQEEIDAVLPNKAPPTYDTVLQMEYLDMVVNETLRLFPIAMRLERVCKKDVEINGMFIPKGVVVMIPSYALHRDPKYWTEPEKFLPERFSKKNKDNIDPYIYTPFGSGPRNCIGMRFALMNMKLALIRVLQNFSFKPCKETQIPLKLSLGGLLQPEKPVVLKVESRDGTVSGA
# T6 sequence (P11712 whole entry): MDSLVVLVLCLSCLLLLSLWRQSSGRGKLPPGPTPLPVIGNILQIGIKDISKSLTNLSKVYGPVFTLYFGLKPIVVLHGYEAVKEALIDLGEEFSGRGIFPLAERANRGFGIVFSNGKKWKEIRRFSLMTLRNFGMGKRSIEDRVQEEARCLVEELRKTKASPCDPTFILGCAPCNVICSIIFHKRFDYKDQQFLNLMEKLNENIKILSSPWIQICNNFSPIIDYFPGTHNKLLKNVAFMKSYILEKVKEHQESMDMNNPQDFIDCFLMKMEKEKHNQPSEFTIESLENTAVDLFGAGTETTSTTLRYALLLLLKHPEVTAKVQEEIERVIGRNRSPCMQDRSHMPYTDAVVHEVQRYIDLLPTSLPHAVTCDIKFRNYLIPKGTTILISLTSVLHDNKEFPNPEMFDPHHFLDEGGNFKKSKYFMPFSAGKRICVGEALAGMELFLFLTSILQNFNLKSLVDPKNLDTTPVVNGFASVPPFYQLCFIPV
# T7 sequence (P33261 whole entry): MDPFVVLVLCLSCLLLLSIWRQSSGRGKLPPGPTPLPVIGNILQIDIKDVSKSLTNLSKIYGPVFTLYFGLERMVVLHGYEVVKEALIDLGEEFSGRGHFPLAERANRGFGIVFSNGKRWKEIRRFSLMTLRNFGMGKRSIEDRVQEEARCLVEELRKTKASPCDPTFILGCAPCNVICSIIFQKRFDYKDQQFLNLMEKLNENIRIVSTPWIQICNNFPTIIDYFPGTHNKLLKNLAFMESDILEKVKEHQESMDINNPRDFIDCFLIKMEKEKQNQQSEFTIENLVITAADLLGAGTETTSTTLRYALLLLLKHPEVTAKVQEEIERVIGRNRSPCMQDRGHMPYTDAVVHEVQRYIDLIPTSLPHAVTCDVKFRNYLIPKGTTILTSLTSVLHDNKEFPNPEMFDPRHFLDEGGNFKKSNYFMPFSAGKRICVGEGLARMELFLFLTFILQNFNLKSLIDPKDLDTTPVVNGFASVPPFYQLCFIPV
SMILES,inhibition at 0.5 µM [1] [%],pIC50 [2],pIC50 [3],inhibition at 2 µM (CYP17) [%],also measured
CC1(C)CC(=O)N2CCc3cc(-c4cccnc4)cc1c32,48,–,–,–,–
O=C1CCc2cc(-n3ccnc3)cc3c2N1CC3,87,7.05,5.68,–,–
O=C1CCc2cc(-c3ccncc3)cc3c2N1CC3,7,–,–,–,–
COc1ccccc1-c1cncc(-c2cc3c4c(c2)CCN4C(=O)CC3)c1,86,8.62,6.89,–,–
O=C1CCc2cc(-c3cncc(-c4cc(F)cc(F)c4)c3)cc3c2N1CC3,81,7.74,5.76,–,–
O=C1CCc2cc(-c3cncc(-c4cc(F)ccc4F)c3)cc3c2N1CC3,80,8.44,6.74,–,–
O=C1CCc2cc(-c3cncc(-c4cccc(C(F)(F)F)c4)c3)cc3c2N1CC3,80,7.48,5.33,–,–
COc1cncc(-c2cc3c4c(c2)CCC(=O)N4CCC3)c1,95,9.05,6.26,< 5,inhibition at 1 µM (CYP1A2 [4]): 47%; inhibition at 10 µM (CYP3A4 [5]): 24%; inhibition at 1 µM (CYP2C9 [6]): 34%; inhibition at 10 µM (CYP1A2 [7]): 87%; inhibition at 1 µM (CYP2C19 [8]): 11%; inhibition at 10 µM (CYP2C19 [9]): 61%; inhibition at 10 µM (CYP2C9 [10]): 63%; inhibition at 1 µM (CYP3A4 [11]): 12%
O=C1CCc2cc(-c3cncc(O)c3)cc3c2N1CC3,94,8.37,5.69,–,–
COc1cccc(-c2cncc(-c3cc4c5c(c3)CCN5C(=O)CC4)c2)c1,86,8.34,5.86,< 5,Ratio IC50 (Homo sapiens): 299
O=C1CCc2cc(-c3cncnc3)cc3c2N1CC3,81,7.25,4.54,5,–
COc1ccc(-c2cncc(-c3cc4c5c(c3)CCN5C(=O)CC4)c2)cc1,95,8.85,7.68,–,–
O=C1CCc2cc(-c3cncc(-c4ccccc4)c3)cc3c2N1CC3,97,8.89,7.24,–,Ratio IC50 (Homo sapiens): 45
O=C1CCc2cc(-c3cncc4ccccc34)cc3c2N1CC3,98,9.70,7.89,6,–
CC(C)Oc1cncc(-c2cc3c4c(c2)CCN4C(=O)CC3)c1,96,8.66,6.99,–,–
O=C1CCc2cc(-c3cncc4ccccc34)cc3c2N1CCC3,95,9.70,7.47,5,inhibition at 1 µM (CYP1A2 [4]): 24%; inhibition at 10 µM (CYP3A4 [5]): < 5%; inhibition at 1 µM (CYP2C9 [6]): 73%; inhibition at 10 µM (CYP1A2 [7]): 63%; inhibition at 1 µM (CYP2C19 [8]): 67%; inhibition at 10 µM (CYP2C19 [9]): 96%; inhibition at 10 µM (CYP2C9 [10]): 97%; inhibition at 1 µM (CYP3A4 [11]): < 5%; Ratio IC50 (Homo sapiens): 170
S=C1CCc2cc(-c3cccnc3)cc3c2N1CC3,96,8.92,6.48,11,–
O=C1CCc2cc(-c3cncc(-c4ccccc4F)c3)cc3c2N1CC3,92,9.15,7.37,–,Ratio IC50 (Homo sapiens): 61
O=C1CCc2cc(-c3cncc(-c4ccc(F)c(F)c4)c3)cc3c2N1CC3,89,8.64,6.30,< 5,–
O=C1CCc2cc(-c3cncc(-c4cccc(O)c4)c3)cc3c2N1CC3,92,8.92,7.36,–,–
CCOc1cncc(-c2cc3c4c(c2)CCN4C(=O)CC3)c1,92,9.00,6.80,–,Ratio IC50 (Homo sapiens): 158
O=C1CCc2cc(-c3cncc(C(F)(F)F)c3)cc3c2N1CC3,96,8.23,6.85,–,–
O=C1CCc2cc(-c3cncc(F)c3)cc3c2N1CC3,97,8.36,5.89,< 5,–
O=C1CCc2cc(-c3cncc(-c4cccc(OC(F)(F)F)c4)c3)cc3c2N1CC3,92,7.80,5.69,–,–
O=C1CCc2cc(-c3cncc(-c4ccc(F)cc4)c3)cc3c2N1CC3,96,9.05,7.40,–,–
